Results from the RNAGym collection of RNA variant scans (doi:10.1126/science.aae0568).
Fewer inactive variants are shown than the library holds.

B1: tRNA (parent)
chain: GUUCCGUUGGCGUAAUGGUAACGCGUCUCCCUCCUAAGGAGAAGACUGCGGGUUCGAGUCCCGUACGGAACG

Variants of: B1
Assay: yeast fitness relative to wild type (ratio to wild type); higher = fitter; tRNA-Arg(CCU), competitive growth, 37 C, YPD
How it was run: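 Variants of the tRNA-Arg(CCU) gene, chemically synthesised with a 3% per-site mutation rate at 69 sites, were placed at the native genomic locus in Saccharomyces cerevisiae. The pooled strains were competed in YPD at 37°C for 24 hours in six parallel replicates. Gene amplicons from the start population and from each end population were read by 100-nucleotide paired-end sequencing. Darwinian fitness relative to wild type came from changes in genotype frequencies; genotypes needed ≥ 100 starting reads, and estimates < 0.5 were set to 0.5.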
For A14C A21U A45C A57G, the yeast fitness was no more than 0.5. In the case of U13C G23A G63A A70U, the yeast fitness is reported as 0.527. With U13C A36U C62U G63C A70C the yeast fitness was no more than 0.5. For U13C C31U C55G G67C, the yeast fitness was no more than 0.5. Variant U13G U16A C24U G44A C49G has a yeast fitness of no more than 0.5. U13G C30U U32C gave a yeast fitness of 0.686. For U13G C24A C46G G52A, the yeast fitness was no more than 0.5. For U13G C31A U54C A57U, the yeast fitness was no more than 0.5. In the case of A14C C22G, the yeast fitness is reported as 0.701. A14C C22U showed a yeast fitness of 0.61. A14C A43U C61U gave a yeast fitness of no more than 0.5. In the case of A14C C24A G52A U53A A57C, the yeast fitness is reported as 0.5. Work on U13C G38A C49U yielded a yeast fitness of no more than 0.5. U13C C31G showed a yeast fitness of 0.933. A14C A15U C62G showed a yeast fitness of no more than 0.5. For U13C A69U, the yeast fitness was 1.07. Variant U13C C22A has a yeast fitness of 0.791. Work on U13C C22G yielded a yeast fitness of 0.709. Variant U13C C29G A36G G41A G48C A57U has a yeast fitness of no more than 0.5. With A14C A20U C66U the yeast fitness was no more than 0.5. With A14C A15C G25C A57C C62G A69G the yeast fitness was no more than 0.5. A14C A15C C34G A43C C49A showed a yeast fitness of 0.627. With U13C A20C A40G the yeast fitness was no more than 0.5. For U13C G25A C33G G41C C61G A65U, the yeast fitness was no more than 0.5. Work on U13C A36C U47C G67U yielded a yeast fitness of no more than 0.5. Variant U13C C22G C24U A37C G51C C55U A69C A70U has a yeast fitness of no more than 0.5. A14C A37G A57G gave a yeast fitness of 0.625. U13C U16G A43U gave a yeast fitness of 1.02. Work on U13G A65U yielded a yeast fitness of 0.896. U13G U54C G56A gave a yeast fitness of 0.563. Work on A14C A15G yielded a yeast fitness of 0.675. For U13C A21G C31G U47C, the yeast fitness was 0.555. In the case of U13G G39C C49G A65G, the yeast fitness is reported as no more than 0.5. U13C G58A showed a yeast fitness of 0.891. Variant U13C G58C has a yeast fitness of 0.922. In the case of U13G C22U C31A C55U G63A A69C, the yeast fitness is reported as no more than 0.5. Variant U13C G48A has a yeast fitness of 0.853. For U13C U26A, the yeast fitness was 0.982. Variant U13C C49A has a yeast fitness of 0.795. Variant U13G U35C A70U has a yeast fitness of 0.508. U13C A15U C27U A69U gave a yeast fitness of no more than 0.5. A14C C24U U26A G52C showed a yeast fitness of no more than 0.5. In the case of U13G C60U, the yeast fitness is reported as 0.747. A14C A37G A45C showed a yeast fitness of no more than 0.5. U13C A37G C49G C55U G56C G68A gave a yeast fitness of no more than 0.5. U13C G18A C46G U47A C49U C55G A57C showed a yeast fitness of no more than 0.5. Work on U13C C55G yielded a yeast fitness of 0.645. U13C C27U G52A U53A C66U gave a yeast fitness of no more than 0.5. A14C A36U G38A A65C showed a yeast fitness of no more than 0.5. Work on U13C G23C C62A yielded a yeast fitness of no more than 0.5. Work on U13C C46U yielded a yeast fitness of 0.886. For U13G C27A C30A A57C, the yeast fitness was no more than 0.5. For U13G A43G, the yeast fitness was 0.902. In the case of U13C A20C C22U C60G, the yeast fitness is reported as no more than 0.5. For A14C A36G G41A G48C U59C, the yeast fitness was 0.7. A14C A45U G50C G68C showed a yeast fitness of no more than 0.5. Work on A14C A20C yielded a yeast fitness of 0.533. Work on U13C A15G yielded a yeast fitness of 0.903. Variant U13G A65G C66A has a yeast fitness of no more than 0.5. For U13G A14U G17A, the yeast fitness was no more than 0.5. In the case of U13C C34G A40U A45C A57C C61U, the yeast fitness is reported as no more than 0.5. In the case of U13G C24U A36G U47C G50A, the yeast fitness is reported as 0.518. Work on A14C C27U C31U C33A G67C yielded a yeast fitness of 0.541. U13C C24G G67C gave a yeast fitness of no more than 0.5. For A14C A20G A36G C55U G68C, the yeast fitness was no more than 0.5. With U13C U26C C27G C34U A37U A43G A45G C46U the yeast fitness was no more than 0.5. Variant U13C G25C C61U has a yeast fitness of 1.14. U13G G63C showed a yeast fitness of 0.696. U13G A45C G48A showed a yeast fitness of 0.898. For U13G C61U A70G, the yeast fitness was 0.618. For A14C A20G G23A C29U U35C C55G, the yeast fitness was no more than 0.5. In the case of U13G C27U G44A A57U, the yeast fitness is reported as no more than 0.5. U13C A45C G56A gave a yeast fitness of 0.743. With U13C U28A C62U C66A the yeast fitness was no more than 0.5. With U13C C61U the yeast fitness was 0.928. Variant U13C C24G has a yeast fitness of 0.672. For A14C C27G A69U, the yeast fitness was 0.561. U13G A21C gave a yeast fitness of 0.611. U13G A21G gave a yeast fitness of 0.895. U13G C27U C31U C34G A40G G63C gave a yeast fitness of no more than 0.5. U13G A20G U53G C66U gave a yeast fitness of no more than 0.5. A14C A21C C24U A36U A43U G58C showed a yeast fitness of no more than 0.5. A14C A65G A69U showed a yeast fitness of 0.634. For U13G A20U A69U, the yeast fitness was 0.708. With U13G C22U G25A C31A the yeast fitness was 0.601. Work on U13G A21U C22G U26C U35A A65G A70C yielded a yeast fitness of no more than 0.5. For A14C C29U A36G A45U A70G, the yeast fitness was 0.548. A14C C22A C46A U64C showed a yeast fitness of no more than 0.5. In the case of U13C U54A C60U, the yeast fitness is reported as no more than 0.5. U13G A43C U54A A57G showed a yeast fitness of no more than 0.5. A14C C22U C24U U53A gave a yeast fitness of no more than 0.5. For U13C A43U C66U, the yeast fitness was 0.705. In the case of U13G G44A A57U, the yeast fitness is reported as 0.617. Work on U13G A40G U47C A69U yielded a yeast fitness of 0.653. U13C A20G C31U showed a yeast fitness of 0.777. Variant U13C U19C U26C C31A C61G has a yeast fitness of no more than 0.5. A14C A42G U47C showed a yeast fitness of no more than 0.5. U13G A43G U53A gave a yeast fitness of 0.57. U13C A45U gave a yeast fitness of 0.929. U13C A45C showed a yeast fitness of 0.853. In the case of A14C C24U U35C C55U, the yeast fitness is reported as no more than 0.5. For A14C A40C G41C C55A A70U, the yeast fitness was no more than 0.5. For U13C G18C G52C G56A, the yeast fitness was no more than 0.5. Work on A14C C22G U26G C55A A65G yielded a yeast fitness of no more than 0.5. For A14C A43U G63C, the yeast fitness was no more than 0.5. In the case of A14C A42C C49A A70U, the yeast fitness is reported as 0.588. U13G A42G gave a yeast fitness of 0.733. U13C A15G A21G U47G A65C showed a yeast fitness of no more than 0.5. U13C U59C C66U G67U showed a yeast fitness of 0.576. For U13C A57U U59A A69G, the yeast fitness was 0.561. With U13C U53C the yeast fitness was 0.727. With U13C U53A the yeast fitness was 0.674. With A14C A15G A42G the yeast fitness was 0.738. Variant U13C A14U U32C has a yeast fitness of 0.53. Variant U13C U16G has a yeast fitness of 0.865. In the case of U13G A40U C62A, the yeast fitness is reported as 0.52. Work on A14C A42C U47C yielded a yeast fitness of no more than 0.5. For U13G U16C A42U G44A C49A, the yeast fitness was no more than 0.5. Work on U13C A14G A45G yielded a yeast fitness of no more than 0.5. Variant A14C A21C C27U has a yeast fitness of no more than 0.5. In the case of U13C G23C A36C G39A A43G, the yeast fitness is reported as no more than 0.5. U13C C27G showed a yeast fitness of 0.544. U13G A36C C46U gave a yeast fitness of no more than 0.5. Work on U13C C27U C31A U35C C55G C66U A70C yielded a yeast fitness of no more than 0.5. Work on U13C C24G C49G yielded a yeast fitness of no more than 0.5. For A14C A15U G17A C27U U32C U35G, the yeast fitness was no more than 0.5. U13C G17A A43U gave a yeast fitness of 0.523. With U13C C22G C27A G51C the yeast fitness was no more than 0.5. With U13C C27U A69U A70C the yeast fitness was no more than 0.5. For U13G U35G A40G, the yeast fitness was 0.676. U13G C31U U35A showed a yeast fitness of 0.51. Work on A14C A40U yielded a yeast fitness of 0.587. A14C A40G showed a yeast fitness of 0.596. Work on A14C C24U yielded a yeast fitness of 0.666. A14C C24A gave a yeast fitness of no more than 0.5. For U13C G41C A70C, the yeast fitness was 0.566. For A14C C27G C46G A65G C66U, the yeast fitness was no more than 0.5. U13G A20U A65C gave a yeast fitness of 0.594. U13C C33U showed a yeast fitness of 0.744. Variant U13G C22U has a yeast fitness of 0.972. For U13G C22G, the yeast fitness was 0.809. Work on U13G A40U yielded a yeast fitness of 0.945. Variant A14C C24A G67A has a yeast fitness of no more than 0.5. U13C A15C C22U C34A C66A gave a yeast fitness of no more than 0.5. For A14C C24U C31U U53C C61G, the yeast fitness was no more than 0.5. In the case of U13G C22G G63C G67A, the yeast fitness is reported as no more than 0.5. In the case of A14C A15C A21U A57G, the yeast fitness is reported as no more than 0.5. With U13C G51C C66A the yeast fitness was no more than 0.5. For U13G G38A, the yeast fitness was 0.781. Work on A14C A57C yielded a yeast fitness of 0.516. With U13C A20U G39C A43C C49A U53A the yeast fitness was no more than 0.5. A14C A42U C60G A70G gave a yeast fitness of no more than 0.5. With U13C U16A A57U the yeast fitness was no more than 0.5. In the case of U13G A40G C61U G63C, the yeast fitness is reported as no more than 0.5. U13G C24U G44A G58C showed a yeast fitness of 0.508. A14C A42U C55G U59A gave a yeast fitness of 0.612. For U13C G23C A36C G39A, the yeast fitness was 0.611. A14C A36U A37G G52A A65U A70C showed a yeast fitness of no more than 0.5. Work on U13G U26A yielded a yeast fitness of 0.987. Work on U13C A57U yielded a yeast fitness of 0.753. U13G A20U A42G U59A A65G showed a yeast fitness of no more than 0.5. A14C A45U G48A C66G gave a yeast fitness of no more than 0.5. A14C A21G gave a yeast fitness of 0.713. For A14C A21C, the yeast fitness was 0.609. U13G C24G A36C A40U G48A showed a yeast fitness of 0.525. Work on U13G U28C yielded a yeast fitness of 0.867. Variant U13G U28G has a yeast fitness of 0.59.
